How the values were obtained:
Assay type in all cases: cell-based
[1] = molecular target: Toll-like receptor 4 (Homo sapiens) (UniProt O00206); assay: Activation of TLR4 in human PBMC cells assessed as AUC of IL8 release at 10 uM after 18 hrs by ELISA relative to N-cyclohexyl-2-(4-oxo-3-phenyl-4,5-dihydro-3H-pyrimido[5,4-b]indol-2-ylthio)acetamide
Method in brief: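 Human PBMC from buffy coats, 1 × 10^6/mL in complete RPMI, 18 h at 37 °C, 5% CO2 with compound at 10 μM; IL-8 in supernatant by ELISA, normalized to reference hit set at 100. LPS 10 ng/mL positive control.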

[2] = molecular target: T1, Toll-like receptor 4 (Mus musculus) (UniProt Q9QUK6); assay: Activation of mouse TLR4 transfected in HEK293 cells after 18 hrs by SEAP assay relative to N-cyclohexyl-2-(4-oxo-3-phenyl-4,5-dihydro-3H-pyrimido[5,4-b]indol-2-ylthio)acetamide
T1 sequence (whole entry): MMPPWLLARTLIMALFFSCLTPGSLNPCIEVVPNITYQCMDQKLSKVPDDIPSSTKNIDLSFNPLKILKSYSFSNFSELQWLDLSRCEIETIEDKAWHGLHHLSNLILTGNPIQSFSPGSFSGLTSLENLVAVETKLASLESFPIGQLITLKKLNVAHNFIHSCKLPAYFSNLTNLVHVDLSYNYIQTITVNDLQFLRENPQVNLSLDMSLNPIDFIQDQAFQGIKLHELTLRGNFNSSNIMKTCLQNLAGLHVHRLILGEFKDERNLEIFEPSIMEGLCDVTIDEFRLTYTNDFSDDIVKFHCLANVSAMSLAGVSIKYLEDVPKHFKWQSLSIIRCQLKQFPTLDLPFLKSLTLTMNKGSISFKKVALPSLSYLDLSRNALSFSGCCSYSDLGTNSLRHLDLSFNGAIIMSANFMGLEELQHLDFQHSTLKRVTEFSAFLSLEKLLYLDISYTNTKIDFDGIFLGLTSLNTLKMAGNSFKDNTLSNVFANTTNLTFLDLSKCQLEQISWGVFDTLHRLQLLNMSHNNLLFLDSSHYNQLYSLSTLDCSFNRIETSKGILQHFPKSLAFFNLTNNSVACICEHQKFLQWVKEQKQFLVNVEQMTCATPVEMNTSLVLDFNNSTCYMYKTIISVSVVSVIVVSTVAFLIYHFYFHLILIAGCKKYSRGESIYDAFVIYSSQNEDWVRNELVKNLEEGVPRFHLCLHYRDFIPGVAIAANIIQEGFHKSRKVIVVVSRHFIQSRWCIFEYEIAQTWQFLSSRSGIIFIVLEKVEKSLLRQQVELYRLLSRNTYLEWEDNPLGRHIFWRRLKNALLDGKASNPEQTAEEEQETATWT
Method in brief: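 Mouse TLR4 HEK-Blue cells (2.5 × 10^4/well) given titrated doses 312 nM–10 μM for 18 h, 0.5% DMSO vehicle; SEAP at 630 nm. Percent-activity curves, AUC by trapezoid method, normalized to reference hit set at 100. LPS 10 ng/mL control.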

[3] = molecular target: Toll-like receptor 4 (Homo sapiens) (UniProt O00206); assay: Activation of human TLR4 transfected in HEK293 cells after 18 hrs by SEAP assay relative to N-cyclohexyl-2-(4-oxo-3-phenyl-4,5-dihydro-3H-pyrimido[5,4-b]indol-2-ylthio)acetamide; parameters: concentration or dose not given beside the values
Method in brief: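 Human TLR4 HEK-Blue cells (2.5 × 10^4/well) given compound at 10 μM for 18 h, 0.5% DMSO vehicle; SEAP in supernatant read at 630 nm, normalized to reference hit set at 100. LPS 10 ng/mL positive control.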

[4] = molecular target: T1, Toll-like receptor 4 (Mus musculus); assay: Activation of TLR4 in C57BL/6 mouse BMDC cells assessed as AUC of IP10 release at 5 uM after 18 hrs by ELISA relative to N-cyclohexyl-2-(4-oxo-3-phenyl-4,5-dihydro-3H-pyrimido[5,4-b]indol-2-ylthio)acetamide
[5] = molecular target: T1, Toll-like receptor 4 (Mus musculus); assay: Activation of TLR4 in C57BL/6 mouse BMDC cells assessed as AUC of IL6 release after 18 hrs by ELISA relative to N-cyclohexyl-2-(4-oxo-3-phenyl-4,5-dihydro-3H-pyrimido[5,4-b]indol-2-ylthio)acetamide
Method in brief: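 C57BL/6 bone marrow DC, 10^5 cells/well in RPMI-10% FCS, 18 h at 37 °C with titrated doses 312 nM–10 μM; supernatant IL-6 by ELISA. Each curve converted to percent activity (background subtracted, plate-adjusted), AUC by trapezoid method, normalized to reference hit set at 100 per experiment. LPS 10 ng/mL positive control; 0.5% DMSO vehicle.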

Toll-like receptor 4 (Homo sapiens), sequence (O00206 whole entry): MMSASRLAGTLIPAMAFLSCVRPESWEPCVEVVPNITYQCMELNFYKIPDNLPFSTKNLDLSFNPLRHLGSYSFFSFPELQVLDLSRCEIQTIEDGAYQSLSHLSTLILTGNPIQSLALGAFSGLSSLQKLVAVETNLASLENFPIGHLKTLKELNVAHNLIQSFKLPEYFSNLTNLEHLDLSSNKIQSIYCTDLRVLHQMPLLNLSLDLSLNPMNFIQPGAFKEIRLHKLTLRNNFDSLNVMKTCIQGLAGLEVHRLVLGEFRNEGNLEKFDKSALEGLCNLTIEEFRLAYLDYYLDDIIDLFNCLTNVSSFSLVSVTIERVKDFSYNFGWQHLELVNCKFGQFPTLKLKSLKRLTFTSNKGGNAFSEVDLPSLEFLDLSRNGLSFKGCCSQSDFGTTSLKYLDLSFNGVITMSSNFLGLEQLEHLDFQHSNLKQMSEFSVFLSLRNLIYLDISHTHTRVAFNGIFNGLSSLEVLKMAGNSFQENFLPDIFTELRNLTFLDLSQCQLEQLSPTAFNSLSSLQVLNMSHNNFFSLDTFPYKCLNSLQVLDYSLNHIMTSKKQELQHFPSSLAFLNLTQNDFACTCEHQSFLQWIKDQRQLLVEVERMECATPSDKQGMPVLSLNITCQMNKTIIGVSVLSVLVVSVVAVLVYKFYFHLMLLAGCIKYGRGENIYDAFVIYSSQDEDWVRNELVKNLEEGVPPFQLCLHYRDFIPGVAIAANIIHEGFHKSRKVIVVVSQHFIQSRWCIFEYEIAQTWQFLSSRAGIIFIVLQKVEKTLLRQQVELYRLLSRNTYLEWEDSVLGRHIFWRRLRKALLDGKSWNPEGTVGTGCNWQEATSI

Activity [1] [%] | Activity [2] [%] | Activity [3] [%] | Activity [4] [%] | Activity [5] [%] | SMILES
5 | 41 | 51 | 72 | 48 | O=C(CSc1nc2c([nH]c3ccccc32)c(=O)n1-c1ccc(F)cc1)NC1CCCCC1
29 | 31 | 32 | 61 | 49 | CCCCNC(=O)CSc1nc2c([nH]c3ccccc32)c(=O)n1-c1ccccc1
7 | < 1 | < 1 | < 1 | 3 | O=C(CSc1nc2c([nH]c3ccccc32)c(=O)n1-c1ccccc1)Nc1ccc2cn[nH]c2c1
17 | < 1 | < 1 | < 1 | < 1 | O=C(CSc1nc2c([nH]c3ccccc32)c(=O)n1-c1ccccc1)NC1CCNCC1
1 | 6 | 11 | < 1 | 5 | CCCCCn1c2ccccc2c2nc(SCC(=O)NC3CCCCC3)n(-c3ccccc3)c(=O)c21
4 | < 1 | 8 | < 1 | < 1 | CCNC(=O)CSc1nc2c([nH]c3ccccc32)c(=O)n1-c1ccccc1
107 | 81 | 108 | 70 | 103 | O=C(CSc1nc2c([nH]c3ccccc32)c(=O)n1-c1ccccc1)Nc1ccc(F)cc1
< 1 | 6 | 3 | < 1 | 3 | O=C(CSc1nc2c([nH]c3ccccc32)c(=O)n1-c1ccc2ccccc2c1)NC1CCCCC1
4 | 8 | 11 | 1 | 1 | NC(=O)Cn1c2ccccc2c2nc(SCC(=O)NC3CCCCC3)n(-c3ccccc3)c(=O)c21
23 | 29 | 17 | 45 | 30 | CCC(C)CCNC(=O)CSc1nc2c([nH]c3ccccc32)c(=O)n1-c1ccccc1 (stereo not given)
< 1 | 2 | 21 | < 1 | < 1 | O=C(CSc1nc2c([nH]c3ccccc32)c(=O)n1-c1ccccc1)Nc1ccc2ccccc2c1
6 | 2 | 2 | < 1 | < 1 | Cc1ccc(-n2c(SCC(=O)NC3CCCCC3)nc3c([nH]c4ccccc43)c2=O)cc1
54 | 13 | 116 | 55 | 19 | Cc1cccc(NC(=O)CSc2nc3c([nH]c4ccccc43)c(=O)n2-c2ccccc2)c1
95 | 126 | 72 | 85 | 99 | CC(C)(C)CCNC(=O)CSc1nc2c([nH]c3ccccc32)c(=O)n1-c1ccccc1
13 | 11 | 39 | 45 | 14 | O=C(CSc1nc2c([nH]c3ccccc32)c(=O)n1-c1ccccc1)Nc1cccc(F)c1
73 | 95 | 64 | 98 | 114 | O=C(CSc1nc2c([nH]c3ccccc32)c(=O)n1-c1ccccc1)NC1CCCCCCC1
5 | 1 | 1 | < 1 | < 1 | O=C(CSc1nc2c([nH]c3ccccc32)c(=O)n1CCc1ccccc1)NC1CCCCC1

Activity [1] [%] | Activity [2] [%] | Activity [3] [%] | Activity [4] [%] | Activity [5] [%] | SMILES
5 | 2 | 12 | < 1 | 1 | O=C(CSc1nc2c([nH]c3ccccc32)c(=O)n1-c1ccccc1)Nc1nccs1
< 1 | < 1 | < 1 | < 1 | < 1 | CCCCCCCC/C=C\CCCCCCCC(=O)OC[C@H](COP(=O)(O)OCCNC(=O)CSc1nc2c([nH]c3ccccc32)c(=O)n1-c1ccccc1)OC(=O)CCCCCCC/C=C\CCCCCCCC
5 | < 1 | 6 | < 1 | < 1 | CC(C)(C)NC(=O)CSc1nc2c([nH]c3ccccc32)c(=O)n1-c1ccccc1
15 | 21 | 31 | 44 | 11 | O=C(CSc1nc2c([nH]c3ccccc32)c(=O)n1-c1ccccc1)Nc1ccccc1
15 | 5 | 27 | 26 | 18 | O=C(CSc1nc2c([nH]c3ccccc32)c(=O)n1-c1ccccc1)NCc1ccco1
61 | 43 | 71 | 54 | 36 | O=C(CSc1nc2c([nH]c3ccccc32)c(=O)n1-c1ccccc1)Nc1ccccc1F
19 | 18 | 32 | 66 | 35 | O=C(CSc1nc2c([nH]c3ccccc32)c(=O)n1-c1ccccc1)NC1CCC1
118 | 99 | 100 | 107 | 126 | O=C(CSc1nc2c([nH]c3ccccc32)c(=O)n1-c1ccccc1)NC1CCCCCC1
11 | 24 | 21 | 53 | 44 | CC(C)CNC(=O)CSc1nc2c([nH]c3ccccc32)c(=O)n1-c1ccccc1
124 | 9 | 19 | 19 | 4 | COC(=O)CCCn1c2ccccc2c2nc(SCC(=O)NC3CCCCC3)n(-c3ccccc3)c(=O)c21
14 | 19 | 33 | 47 | 47 | O=C(CSc1nc2c([nH]c3ccccc32)c(=O)n1C1CCCCC1)NC1CCCC1
< 1 | 4 | 10 | < 1 | < 1 | CCCCCCCCCCCCn1c2ccccc2c2nc(SCC(=O)NC3CCCCC3)n(-c3ccccc3)c(=O)c21
6 | 17 | 13 | 55 | 12 | CCCC(C)NC(=O)CSc1nc2c([nH]c3ccccc32)c(=O)n1-c1ccccc1 (stereo not given)
53 | 56 | 38 | 62 | 61 | CC(C)CCNC(=O)CSc1nc2c([nH]c3ccccc32)c(=O)n1-c1ccccc1
27 | 56 | 40 | 61 | 71 | O=C(CSc1nc2c([nH]c3ccccc32)c(=O)n1C1CCCCC1)NC1CCCCC1
< 1 | 8 | 11 | 26 | < 10 | CCC(CC)NC(=O)CSc1nc2c([nH]c3ccccc32)c(=O)n1-c1ccccc1
25 | 42 | 23 | 40 | 40 | CCCCCNC(=O)CSc1nc2c([nH]c3ccccc32)c(=O)n1-c1ccccc1
